Here are results for 19 compounds from ChEMBL document CHEMBL4673367, “N-Benzyl-linoleamide, a Constituent of Lepidium meyenii (Maca), Is an Orally Bioavailable Soluble Epoxide Hydrolase Inhibitor That Alleviates Inflammatory Pain” (J Nat Prod, 2020).

The source made the active and inactive calls.

Data set [1] deals with T1, Bifunctional epoxide hydrolase 2 (Mus musculus, UniProt P34914).
T1 sequence (P34914 whole entry): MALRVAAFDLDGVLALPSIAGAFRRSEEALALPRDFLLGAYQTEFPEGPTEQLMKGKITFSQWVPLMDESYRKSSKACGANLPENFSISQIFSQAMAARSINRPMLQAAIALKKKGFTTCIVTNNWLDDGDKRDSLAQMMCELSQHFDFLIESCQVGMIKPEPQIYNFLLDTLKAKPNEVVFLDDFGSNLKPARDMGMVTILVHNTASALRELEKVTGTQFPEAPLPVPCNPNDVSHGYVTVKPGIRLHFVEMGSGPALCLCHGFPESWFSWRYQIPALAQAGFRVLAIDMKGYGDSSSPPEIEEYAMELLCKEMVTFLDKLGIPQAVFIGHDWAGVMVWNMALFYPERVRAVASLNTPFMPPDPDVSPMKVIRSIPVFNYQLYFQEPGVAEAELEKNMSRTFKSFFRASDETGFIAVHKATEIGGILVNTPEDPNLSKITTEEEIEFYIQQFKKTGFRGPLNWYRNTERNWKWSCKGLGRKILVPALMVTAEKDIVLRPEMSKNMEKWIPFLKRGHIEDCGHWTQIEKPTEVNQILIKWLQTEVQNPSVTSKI
The data set is described as follows: Inhibition of recombinant mouse sEH expressed in baculovirus expression system using MNPC as substrate by fluorescence-based assay. An outline of the steps: (§1)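 Recombinant human, mouse or rat sEH tested with serial dilutions of inhibitor in 96-well format. MNPC substrate at 5 μM final. Fluorescent 6-methoxynaphthaldehyde product read at ex 330 / em 465 nm. IC50 derived from these readings.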

For data set [2], the target named is T2, Bifunctional epoxide hydrolase 2 (Rattus norvegicus, UniProt P80299).
T2 sequence (P80299 whole entry): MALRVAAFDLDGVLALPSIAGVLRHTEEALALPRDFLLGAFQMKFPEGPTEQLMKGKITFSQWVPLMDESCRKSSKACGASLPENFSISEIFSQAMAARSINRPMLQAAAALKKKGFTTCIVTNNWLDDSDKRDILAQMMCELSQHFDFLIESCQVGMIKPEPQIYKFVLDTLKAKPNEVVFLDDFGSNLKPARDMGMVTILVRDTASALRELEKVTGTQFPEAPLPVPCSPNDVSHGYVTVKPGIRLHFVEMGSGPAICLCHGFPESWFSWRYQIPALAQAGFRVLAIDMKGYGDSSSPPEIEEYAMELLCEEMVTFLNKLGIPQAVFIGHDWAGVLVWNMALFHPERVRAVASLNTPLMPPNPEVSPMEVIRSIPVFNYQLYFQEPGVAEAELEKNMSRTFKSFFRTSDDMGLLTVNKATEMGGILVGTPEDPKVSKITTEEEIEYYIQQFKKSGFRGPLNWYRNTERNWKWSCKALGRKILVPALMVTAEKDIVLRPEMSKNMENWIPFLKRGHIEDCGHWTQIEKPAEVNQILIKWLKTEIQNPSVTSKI
The data set is described as follows: Inhibition of recombinant rat sEH expressed in baculovirus expression system using MNPC as substrate by fluorescence-based assay. The gist of the method: as §1

The target in data set [3] is T3, Bifunctional epoxide hydrolase 2 (Homo sapiens, UniProt P34913).
T3 sequence (P34913 whole entry): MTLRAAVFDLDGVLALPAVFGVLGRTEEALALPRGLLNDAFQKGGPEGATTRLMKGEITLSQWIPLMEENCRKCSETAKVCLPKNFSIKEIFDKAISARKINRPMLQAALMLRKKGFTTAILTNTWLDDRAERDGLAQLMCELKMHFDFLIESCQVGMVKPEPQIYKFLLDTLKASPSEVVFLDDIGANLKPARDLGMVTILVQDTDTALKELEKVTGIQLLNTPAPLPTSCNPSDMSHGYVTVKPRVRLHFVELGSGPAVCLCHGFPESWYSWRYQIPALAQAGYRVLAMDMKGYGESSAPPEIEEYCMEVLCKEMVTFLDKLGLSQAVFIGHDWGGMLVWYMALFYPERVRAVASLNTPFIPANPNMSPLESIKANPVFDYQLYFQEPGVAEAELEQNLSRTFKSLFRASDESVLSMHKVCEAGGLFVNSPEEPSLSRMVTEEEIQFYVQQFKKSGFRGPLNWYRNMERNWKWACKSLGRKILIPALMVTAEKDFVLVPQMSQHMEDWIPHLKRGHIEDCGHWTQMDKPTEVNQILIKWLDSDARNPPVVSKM
As to the kind of experiment: Inhibition of recombinant human sEH expressed in baculovirus expression system using MNPC as substrate by fluorescence-based assay. The gist of the method:
as §1

The nature of data set [4]: AUC in Sprague-Dawley rat at 100 mg/kg, po measured up to 96 hrs by LC/MS/MS analysis. Set-up: route oral, dose 100 mg/kg, time <=96. In kind it is ADME, organism-based. The conditions noted are these: in vivo. The gist of the method: (§2)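 Male SD rats (8 weeks, 250–300 g, n=4/group) given a single oral gavage of 100 mg/kg in 100% NEOBEE 1053. Plasma concentrations followed over a 96-h time course. Blood processed and quantified by an earlier reported method. Parameters reported as mean ± SEM.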

Data set [5] can be described thus: Cmax in Sprague-Dawley rat at 100 mg/kg, po measured up to 96 hrs by LC/MS/MS analysis. In kind it is ADME, organism-based. Also noted: route oral, dose 100 mg/kg, time <=96. The conditions noted are these: in vivo. The gist of the method: as §2
Data set [6] concerns Rattus norvegicus. As to the kind of experiment: Antinociceptive activity against LPS-induced inflammatory pain Sprague-Dawley rat model assessed as increase in paw withdrawal threshold at 100 mg/kg, po measured up to 6 hrs by von Frey assay. In kind it is functional, organism-based. The following applies: time hrs <=6. The gist of the method: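 Male SD rats, n=4/group, randomized and blinded. Baseline von Frey mechanical withdrawal thresholds taken before dosing. Oral gavage of 100 mg/kg in 1 mL 100% NEOBEE 1053 (vehicle control alongside). Immediately after, 50 μL of 0.2 μg/mL LPS in saline injected intraplantar into one hind paw. Ipsilateral thresholds measured 3–5 times per rat per time point over 6 h. Expressed as percent of baseline, group mean ± SEM.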

A short description of data set [7]: Tmax in Sprague-Dawley rat at 100 mg/kg, po measured up to 96 hrs by LC/MS/MS analysis. The conditions noted are these: in vivo. In kind it is ADME, organism-based. The gist of the method: as §2
Data set [8] in a line: Half life in Sprague-Dawley rat at 100 mg/kg, po measured up to 96 hrs by LC/MS/MS analysis. In kind it is ADME, organism-based. The following applies: in vivo. An outline of the steps: as §2

What is called IC50 is the concentration that inhibits the measured activity by half. As for `CCCCC/C=C\C/C=C\C/C=C\C/C=C\CCCC(=O)NCc1ccccc1`, the IC50 in data set [1] amounted to 50 nM; in data set [2] it was 40 nM; in data set [3], 123 nM.

Consider `CCCCC/C=C\C/C=C\CCCCCCCC(=O)NCCc1ccccc1`, for which the figures for the IC50 in data set [1] and in data set [2] were 91 nM and 33 nM, respectively.

For `CCCCCCCCCCCCCCCC(=O)NCc1ccc(OC)c(OC)c1`, the results for the IC50 in data set [1], in data set [2] and in data set [3] were over 100000 nM, 15900 nM and 7060 nM, respectively.

In the case of `CCCCCCCCCCCCCCCC(=O)NCc1ccccc1`, the IC50 was 422 nM in data set [1], 370 nM in data set [2] and 524 nM in data set [3].

Turning to `CC/C=C\C/C=C\C/C=C\C/C=C\C/C=C\CCCC(=O)NCc1cccc(OC)c1`, the results for the IC50 in data set [1], in data set [2] and in data set [3] were 49 nM, 18.6 nM and 63 nM, respectively.

Turning to `CCCCC/C=C\C/C=C\C/C=C\C/C=C\CCCC(=O)NCc1cccc(OC)c1`, the IC50 in data set [1] is 73 nM; in data set [2], 22 nM; in data set [3], 55 nM.

On to `CC/C=C\C/C=C\C/C=C\CCCCCCCC(=O)NCCc1ccccc1`, for which the figures for the IC50 in data set [1], in data set [2] and in data set [3] were 39 nM, 15 nM and 15 nM, respectively.

With `CCCCC/C=C\C/C=C\CCCCCCCC(=O)NCc1cccc(OC)c1`, the IC50 in data set [1] was 38 nM; in data set [2] it was 43 nM; in data set [3] it was 92 nM.

`CC/C=C\C/C=C\C/C=C\CCCCCCCC(=O)NCc1ccc(OC)c(OC)c1`: the IC50 in data set [1] stood at 122 nM; in data set [2] it was 90 nM; in data set [3], 84 nM.

Take `CCCCCCCCCCCCCCCC(=O)NCc1cccc(OC)c1`: the IC50 was determined as 159 nM in data set [1], 113 nM in data set [2] and 235 nM in data set [3].

What is called AUC is concentration integrated over time. High values mean high exposure, low ones low exposure. The term Cmax denotes the highest concentration seen after dosing. As usually defined, the Tmax is the time at which the peak concentration occurs. As for `CCCCC/C=C\C/C=C\CCCCCCCC(=O)NCc1ccccc1`, the AUC in data set [4] was found to be 3.69 µM·h. Moreover, the IC50 in data set [1] stood at 44 nM; in data set [2], 41 nM; in data set [3], 155 nM. The Cmax in data set [5] was found to be 519 nM. For the same compound, in data set [6], the outcome was Active. Besides, in data set [7], the Tmax is 3 h. In addition, the t1/2 in data set [8] was 9 h.

`CC/C=C\C/C=C\C/C=C\CCCCCCCC(=O)NCc1ccccc1` showed an AUC in data set [4] of 0.723 µM·h. Further, the IC50 in data set [1] worked out at 28 nM; in data set [2] it was 23 nM; in data set [3], 134 nM. In data set [5], this compound displayed a Cmax of 54 nM. The result in data set [6] was inactive. Further, the Tmax in data set [7] was found to be 6 h. The same compound came in with a t1/2 in data set [8] of 14.6 h.

Regarding `CCCCCCCCCCCCCCCCCC(=O)NCc1ccccc1`, the values for the IC50 in data set [1], in data set [2] and in data set [3] were 59600 nM, 35800 nM and over 100000 nM, respectively.

For the compound `CC/C=C\C/C=C\C/C=C\CCCCCCCC(=O)NCc1cccc(OC)c1`, the IC50 is 27 nM in data set [1], 9.3 nM in data set [2] and 76 nM in data set [3].

Take `CC/C=C\C/C=C\C/C=C\C/C=C\C/C=C\CCCC(=O)NCc1ccccc1`: the IC50 worked out at 43 nM in data set [1], 29 nM in data set [2] and 111 nM in data set [3].

As to `CCCCCCCC/C=C\CCCCCCCC(=O)NCc1cccc(OC)c1`, the IC50 in data set [1] was found to be 126 nM; in data set [2] it was 84 nM; in data set [3], 241 nM.

Consider `CCCCC/C=C\C/C=C\CCCCCCCC(=O)NCc1ccc(OC)c(OC)c1`, for which the IC50 in data set [1] turned out to be 148 nM; in data set [2], 111 nM; in data set [3], 104 nM.

As to `CCCCCCCCCCCCCCCCCC(=O)NCc1cccc(OC)c1`, the IC50 in data set [1] is 89900 nM; in data set [2], 28700 nM; in data set [3] it was 16100 nM.

Regarding `CCCCCCCC/C=C\CCCCCCCC(=O)NCc1ccccc1`, the figures for the IC50 in data set [1], in data set [2] and in data set [3] were 265 nM, 198 nM and 893 nM, respectively.
